Data set [1] can be described thus: Half life in mouse liver microsomes at 5 uM in presence of UDPGA. The format is ADME, Microsome. In a few lines:
(§1)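 Human or mouse liver microsomes (1.0 mg protein/ml) were pretreated with 25 µg/ml alamethicin in 50 mM Tris-HCl, pH 7.5, at 4 °C for 30 min to release UGTs. Compound at 5 µM was then incubated with 2 mM UDPGA at 37 °C for 60 min. The reaction was quenched with three volumes of acetonitrile and centrifuged.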
Background: Liver microsomes are a subcellular fraction often used to study metabolism.

Data set [2] is described as follows: Half life in mouse liver microsomes at 1 uM in presence of NADPH. The format is ADME, Microsome. In a few lines:
(§2)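 Compound at 1 µM was incubated at 37 °C for 30 min with human or mouse liver microsomes (0.5 mg protein/ml) in 50 mM phosphate buffer, pH 7.4, with 1 mM NADPH. The reaction was quenched with three volumes of acetonitrile and centrifuged. Remaining compound in the supernatant was quantified by LC/MS.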

The next data set relates to PC-3. In words: Cytotoxicity against PTEN-deficient human PC3 cells assessed as growth inhibition after 96 hrs. The note with it: PC-3, 96 h. In kind it is functional, cell-based. In short, it runs like this:
(§3)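 KPL-4 breast, HCT116 colon and PC-3 prostate cancer cells were exposed to a range of compound concentrations for 96 h. Growth inhibition was read with Cell Counting Kit-8.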

In a further data set the test system is HCT-116. In words: Cytotoxicity against human HCT116 cells expressing PI3Kalpha H1047R mutant assessed as growth inhibition after 96 hrs. In kind it is functional, cell-based. The note with it: HCT-116, 96 h. In short, it runs like this:
as §3

Data set [3] in a line: AUC in BALB/c nu mouse at 100 mg/kg, po. In kind it is ADME, organism-based. Further details: dose 100 mg/kg, route oral. The note with it: plasma. In short, it runs like this: (§4)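 Female BALB/c-nu mice, n = 2 per group, dosed iv at 10 mg/kg or po at 100 mg/kg. Heparinized blood drawn at 0.08, 0.25, 2, 4, 7 and 24 h after iv dosing, and at 0.50, 2, 4, 7 and 24 h after po dosing. Plasma stored at -80 °C and assayed by LC–MS/MS. Parameters come from non-compartmental analysis and are the mean of two animals.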

Data set [4] can be described thus: Antitumor activity against human KPL4 cells expressing PI3Kalpha H1047R mutant xenografted in BALB nu/nu mouse assessed as tumor growth inhibition at 80mg/kg, po qd relative to control. In kind it is functional. The note with it: read-out: TGI. In a few lines: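 KPL-4 cells were injected orthotopically into the mammary fat pad of female BALB-nu/nu mice. Tumors were measured with a gauge twice weekly, with volume = length × width²/2. Once tumors reached about 200 mm³, mice were randomized (n = 5 per group) and treatment began.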
In general terms: Xenograft models place foreign cells or tissue in a host animal.

Data set [5] in a line: Apparent oral clearance in BALB/c nu mouse at 100 mg/kg. The conditions noted are these: in vivo. Further details: dose 100 mg/kg, route oral. The format is ADME, organism-based. In short, it runs like this: as §4
Data set [6] is described as follows: Half life in BALB/c nu mouse at 100 mg/kg, po. The note with it: in vivo. Details: dose 100 mg/kg, route oral. The format is ADME, organism-based. In short, it runs like this: as §4
A short description of data set [7]: Cmax in BALB/c nu mouse at 100 mg/kg, po. The format is ADME, organism-based. Details: dose 100 mg/kg, route oral. The note with it: in vivo. In a few lines:
as §4

The nature of data set [8]: Half life in BALB/c nu mouse at 10 mg/kg, iv. The format is ADME, organism-based. Details: dose 10 mg/kg, route intravenous. The conditions noted are these: in vivo. In a few lines: as §4
A short description of data set [9]: AUC in BALB/c nu mouse at 10 mg/kg, iv. The format is ADME, organism-based. Further details: dose 10 mg/kg, route intravenous. The conditions noted are these: plasma. In a few lines:
as §4

Data set [10] can be described thus: Cytotoxicity against human KPL4 cells expressing PI3Kalpha H1047R mutant assessed as growth inhibition after 96 hrs. The format is functional, cell-based. The note with it: KPL4, 96 h. In a few lines: as §3
Data set [11] in a line: Half life in human liver microsomes at 5 uM in presence of UDPGA. The format is ADME, Microsome. In short, it runs like this:
as §1

In data set [12] the target is Phosphatidylinositol 4,5-bisphosphate 3-kinase catalytic subunit alpha isoform (Homo sapiens, UniProt P42336). Briefly: Inhibition of PI3Kalpha (unknown origin) using phosphatidylinositol 4,5-bisphosphate as substrate. In a few lines:
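Recombinant PI3Kα (p110α/p85α) activity was measured with the Adapta Universal Kinase Assay using PIP2:PS lipid substrate.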

Data set [13] in a line: Half life in human liver microsomes at 1 uM in presence of NADPH. The format is ADME, Microsome. In short, it runs like this:
as §2

SMILES strings stand for the structures. A value given as a limit tells only on which side of the number the result lay.

Sequence of Phosphatidylinositol 4,5-bisphosphate 3-kinase catalytic subunit alpha isoform (P42336 whole entry, canonical isoform): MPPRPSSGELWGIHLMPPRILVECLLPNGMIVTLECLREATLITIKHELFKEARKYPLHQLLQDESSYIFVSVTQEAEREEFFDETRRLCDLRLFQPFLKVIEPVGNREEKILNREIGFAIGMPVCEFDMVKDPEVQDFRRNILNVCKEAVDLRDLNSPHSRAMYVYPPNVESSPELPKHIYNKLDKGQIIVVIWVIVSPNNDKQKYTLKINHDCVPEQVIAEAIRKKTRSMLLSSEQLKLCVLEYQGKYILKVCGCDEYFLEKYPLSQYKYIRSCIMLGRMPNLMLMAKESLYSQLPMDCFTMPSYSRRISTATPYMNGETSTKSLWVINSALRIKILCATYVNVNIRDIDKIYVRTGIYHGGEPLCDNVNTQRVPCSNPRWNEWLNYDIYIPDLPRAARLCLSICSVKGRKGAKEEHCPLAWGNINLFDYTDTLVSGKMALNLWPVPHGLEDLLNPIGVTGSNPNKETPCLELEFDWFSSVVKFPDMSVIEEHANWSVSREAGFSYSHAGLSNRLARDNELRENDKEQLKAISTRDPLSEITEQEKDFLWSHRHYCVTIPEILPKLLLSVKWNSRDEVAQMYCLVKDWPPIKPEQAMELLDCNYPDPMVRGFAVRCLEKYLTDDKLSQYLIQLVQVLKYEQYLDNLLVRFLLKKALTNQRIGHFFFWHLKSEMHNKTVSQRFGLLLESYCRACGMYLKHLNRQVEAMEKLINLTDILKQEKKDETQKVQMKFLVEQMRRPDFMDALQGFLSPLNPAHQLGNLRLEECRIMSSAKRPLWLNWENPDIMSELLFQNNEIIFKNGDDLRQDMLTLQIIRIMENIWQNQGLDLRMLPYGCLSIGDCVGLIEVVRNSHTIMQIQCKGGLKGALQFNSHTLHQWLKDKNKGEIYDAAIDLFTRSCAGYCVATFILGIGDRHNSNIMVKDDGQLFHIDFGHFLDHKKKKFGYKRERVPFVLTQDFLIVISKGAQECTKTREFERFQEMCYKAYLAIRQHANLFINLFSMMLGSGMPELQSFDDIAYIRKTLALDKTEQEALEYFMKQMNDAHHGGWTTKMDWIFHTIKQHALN

Consider `Oc1cccc(-c2nc(N3CCOCC3)nc3c2CCN3c2ccncc2)c1`, for which the half-life (usually the time in which the quantity being followed falls by half) at 5 µM in [1] is 0.102 h. The half-life at 1 µM in [2] amounted to 0.333 h. In addition, the IC50 (in general, the midpoint of a concentration-inhibition curve) in the data set on PC-3 is 140 nM; with HCT-116, 720 nM.
Consider `Nc1ncc(-c2nc(N3CCOCC3)nc3c2CCN3c2cccnc2)cn1`, for which the half-life at 5 µM in [1] and in [11] was over 1 h in each case. Besides, the figures for the AUC in [3] and in data set [9] were 19400 ng·h/mL and 4690 ng·h/mL, respectively. Further, in data set [4], the inhibition in vivo at 80 mg/kg worked out at 166%. The CL/F (commonly clearance divided by bioavailability, as obtained after extravascular dosing) in [5] stood at 86.1 mL/min/kg. Further, the half-life was 6.58 h in data set [6] and 10.3 h in data set [8]. In addition, the highest level in [7] (Cmax) was 4190 ng/mL. The half-life at 1 µM in [2] amounted to 1.05 h. Besides, the figures for the IC50 (in data set [10]; in the data set with PC-3; in the data set on HCT-116) were 15 nM, 420 nM and 170 nM, respectively.
Consider `NC(=O)c1cccc(-c2nc(N3CCOCC3)nc3c2CCN3c2ccncc2)c1`, for which, in [12], 19000 nM corresponded to half-maximal inhibition (IC50).
On the same count and under the same terms, the result for `CNC(=O)c1cccc(-c2nc(N3CCOCC3)nc3c2CCN3c2ccncc2)c1` reads 2400 nM; that for `CNS(=O)(=O)c1cccc(-c2nc(N3CCOCC3)nc3c2CCN3c2ccncc2)c1`, over 50000 nM.
Regarding `c1cc(N2CCc3c(-c4ccc5cn[nH]c5c4)nc(N4CCOCC4)nc32)ccn1`, in data set [12], the IC50 was over 50000 nM.
Regarding `c1cc(N2CCc3c(-c4ccc5[nH]ncc5c4)nc(N4CCOCC4)nc32)ccn1`, the IC50 in data set [12] is over 50000 nM.
`Nc1n[nH]c2cc(-c3nc(N4CCOCC4)nc4c3CCN4c3ccncc3)ccc12`: in data set [12], the IC50 is over 50000 nM.
`c1cc(-c2nc(N3CCOCC3)nc3c2CCN3c2ccncc2)c2cn[nH]c2c1` showed an IC50 in data set [12] of over 50000 nM.
Take `c1cc(-c2nc(N3CCOCC3)nc3c2CCN3c2ccncc2)c2[nH]ncc2c1`: the IC50 in [12] is over 50000 nM.
On the same count and under the same terms, the result for `c1cc(-c2nc(N3CCOCC3)nc3c2CCN3c2ccncc2)ccn1` reads 22600 nM.
For the compound `c1cncc(-c2nc(N3CCOCC3)nc3c2CCN3c2ccncc2)c1`, in [12], half-maximal inhibition (IC50) was put at 1700 nM.
In data set [12], `c1cc(N2CCc3c(-c4cncnc4)nc(N4CCOCC4)nc32)ccn1` registered an IC50 of 440 nM.
Take `Nc1ncc(-c2nc(N3CCOCC3)nc3c2CCN3c2ccncc2)cn1`: the half-life at 5 µM in data set [1] and in data set [11] was over 1 h each time. The half-life at 1 µM in data set [13] is 2.12 h; in data set [2], 0.45 h. The IC50 in data set [10] turned out to be 29 nM; with PC-3, 120 nM; in the data set with HCT-116, 91 nM; in data set [12], 26 nM.
In turn, `Oc1cccc(-c2nc(N3CCOCC3)nc3c2CCN3c2ccccn2)c1` showed a half-maximal inhibitory concentration (IC50) in data set [12] of over 50000 nM.
`Oc1cccc(-c2nc(N3CCOCC3)nc3c2CCN3c2ccccc2)c1` gave an IC50 in [12] of 1220 nM.
In data set [12], `Cc1cc(N2CCc3c(-c4cccc(O)c4)nc(N4CCOCC4)nc32)ccn1` registered an IC50 of 170 nM.
Compound `Oc1cccc(-c2nc(N3CCOCC3)nc3c2CCN3c2ccnc(O)c2)c1` showed an IC50 in data set [12] of 200 nM.
As for `Oc1cccc(-c2nc(N3CCOCC3)nc3c2CCN3c2ccc3ncccc3c2)c1`, in [12], the IC50 was over 50000 nM.
As to `Oc1cccc(-c2nc(N3CCOCC3)nc3c2CCN3c2nccs2)c1`, in [12], the midpoint of inhibition, the IC50, lay at 49 nM.
The same measure, in the same setting: the value for `Cn1ccc(N2CCc3c(-c4cccc(O)c4)nc(N4CCOCC4)nc32)n1` was 230 nM; that for `COc1cccc(-c2nc(N3CCOCC3)nc3c2CCN3c2ccncc2)c1` was 410 nM; that for `Cc1ccc(-c2nc(N3CCOCC3)nc3c2CCN3c2ccncc2)cc1O` was over 50000 nM.
For the compound `Cc1c(O)cccc1-c1nc(N2CCOCC2)nc2c1CCN2c1ccncc1`, in data set [12], the IC50 is over 50000 nM.
Same read-out and setting: the value for `Nc1cccc(-c2nc(N3CCOCC3)nc3c2CCN3c2ccncc2)c1` was 3700 nM; that for `O=C(O)c1cccc(-c2nc(N3CCOCC3)nc3c2CCN3c2ccncc2)c1` was over 50000 nM.

These data come from ChEMBL document CHEMBL2311318, “Lead optimization of a dihydropyrrolopyrimidine inhibitor against phosphoinositide 3-kinase (PI3K) to improve the phenol glucuronic acid conjugation” (Bioorg Med Chem Lett, 2013).
